# Source: PubChem BioAssay (several laboratories)
# Many of the other results were omitted from the sample, so hits are more common in it than they were.
# Diaphorase act: activates diaphorase or chemically reduces, flagging diaphorase assay artifacts; 0.005% of 190,000 active; activation factor at 20 µM; AID 1229; Diaphorase/resazurin coupled assay, resorufin fluorescence, 16 min; hits give high values; 1 = vehicle wells, 0 = NADH-free wells;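 active = diaphorase activity raised at least twofold by the compound at 20 µM; inactive = activation factor below 2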
#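 Material: bacterial diaphorase enzyme (C. kluyveri); amount: enzyme 0.07 U/mL final; reagent: NADH substrate 0.114 mM plus resazurin dye 0.1 mM, final; doses: single compound dose of 20 µM, 1% DMSO final; timing: 16 min enzyme reaction, ambient temperature; measured by: fluorescence of resorufin, 544 nm excitation, 590 nm emission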
# ABCG2 inh: human ABCG2 inhibition, ABCB1 as counter-screen. Q9UNQ0. inhibition, % at 6.6 µM. AID 1325. 0.1% of 190,000 active. IgMXP3 cells, JC-1 efflux, flow cytometry;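 active = inhibition above 80%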;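 also: 0% = DMSO and 100% = nicardipine control wells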
#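 Test system: ABCG2 IgMXP3 and barcoded ABCB1 CCRF-Adr cell mix; Schedule: cells with compound and JC-1, 10 min at 25 °C, rotating, no wash; Technique: flow cytometry of retained JC-1 fluorescence; Measure: % inhibition of efflux relative to nicardipine and DMSO; Controls: nicardipine high and DMSO low controls.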
# ABCB1 block: human ABCB1 inhibition, ABCG2 as counter-screen; P08183; CCRF-Adr cells, JC-1 efflux, flow cytometry; inhibition, % at 6.6 µM; 0.067% of 190,000 active; AID 1326; in the data active = inhibition above about 40%;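 also: 0% = vehicle and 100% = reference inhibitor; higher value means more JC-1 retained so stronger ABCB1 efflux block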
# ABCB6 inh 2: blocks the human ABCB6 transporter. Q9NP58. K562-ABCB6 porphyrin accumulation, flow cytometry, 1 h; hits give low values. fluorescence ratio to DMSO, % at 10 µM. 0.19% of 360,000 active. AID 602162;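 active = fluorescence ratio to DMSO below 75%, the collection mean minus 3 SD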;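 also: signal is porphyrin accumulated inside mitochondria; 100% equals median channel fluorescence of DMSO control wells; lower ratio means ABCB6 inhibition with less porphyrin fluorescence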
# Target sequence (Q9NP58 whole entry, looked up): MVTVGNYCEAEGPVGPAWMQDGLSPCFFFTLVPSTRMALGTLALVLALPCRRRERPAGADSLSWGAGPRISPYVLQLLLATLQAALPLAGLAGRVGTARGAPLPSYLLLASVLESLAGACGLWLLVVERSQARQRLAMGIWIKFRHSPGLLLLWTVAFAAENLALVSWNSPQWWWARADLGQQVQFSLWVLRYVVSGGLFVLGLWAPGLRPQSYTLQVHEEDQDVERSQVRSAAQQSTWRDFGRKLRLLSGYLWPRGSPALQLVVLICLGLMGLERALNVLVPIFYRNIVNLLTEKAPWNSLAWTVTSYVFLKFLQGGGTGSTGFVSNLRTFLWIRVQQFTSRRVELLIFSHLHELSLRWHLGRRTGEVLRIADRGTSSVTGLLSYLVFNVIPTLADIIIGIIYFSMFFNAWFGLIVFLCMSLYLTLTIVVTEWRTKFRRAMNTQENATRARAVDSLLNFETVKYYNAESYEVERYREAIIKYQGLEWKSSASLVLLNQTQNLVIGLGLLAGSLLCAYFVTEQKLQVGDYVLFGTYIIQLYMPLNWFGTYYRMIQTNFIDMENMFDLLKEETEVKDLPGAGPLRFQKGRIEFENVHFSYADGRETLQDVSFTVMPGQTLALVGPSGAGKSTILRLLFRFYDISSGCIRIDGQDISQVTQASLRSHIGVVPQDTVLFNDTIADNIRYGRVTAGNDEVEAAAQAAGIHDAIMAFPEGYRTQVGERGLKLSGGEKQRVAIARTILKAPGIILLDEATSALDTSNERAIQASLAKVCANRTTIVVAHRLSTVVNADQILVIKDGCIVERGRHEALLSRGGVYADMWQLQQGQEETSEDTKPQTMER
# FLuc inhib CS: Photinus pyralis luciferase inhibition counter-screen; P08659; ATPLite firefly luciferase biochemical luminescence, 10 min; inhibition, % at 10 µM; 1.5% of 200,000 active;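 active = inhibition above about 50% when tested at 10 µM, limit read from the data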
# FLuc act counter: affects firefly luciferase, flagging false hits in luciferase stimulation screens. ATPlite luciferase biochemical, luminescence, 10 min; 0 = ATP-free wells, 1 = DMSO control. activation factor at 10 µM. 200,000 tested, under 10 active. AID 1027;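 active = luciferase activation factor, scaled between plate controls, of at least 2 with compound at 10 µM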
#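 System: luciferase plus luciferin reagent, cell-free; medium: PBS as buffer for the ATP substrate; dosing: test compounds dosed from 2 mM stocks in 100% DMSO; timing: 10 min post-reagent at room temperature; measured by: luminescence measurement of luciferase light output; evaluation: luciferase activation, seen as luminescence increase over controls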
# An asterisk follows results filed as active; i = inactive; nt = no result given.
SMILES,Diaphorase act,ABCG2 inh,ABCB1 block,ABCB6 inh 2,FLuc inhib CS,FLuc act counter
Cc1ccc(S(=O)(=O)N(C)C)cc1NC(=O)COC(=O)CCC1CCCC1,nt,nt,nt,94.0,nt,nt
N#CC(CCc1ccccc1[N+](=O)[O-])(CCc1ccccc1[N+](=O)[O-])C(N)=O,nt,nt,nt,94.0,nt,nt
Cc1ccc(/C=C2\C(=O)ON=C2c2ccccc2)o1,0.8,3.3,0.1,101.0,60.1*,0.4
Cc1cc(/C=C2\SC(=O)N(C)C2=O)c(C)n1-c1ccc(O)cc1,nt,nt,nt,101.0,nt,nt
Cc1ccc(-n2[nH]c(=O)c(-c3ccccn3)c2C)cc1,1,3.0,0.5,102.0,79.1*,0.2
Cc1ccc2oc(C(=O)Nc3nnc(C)s3)c(C)c2c1,0.9,2.2,0.8,91.0,59.0*,0.4
Cc1ccc(C(=O)Nc2ccc(Cl)cn2)cc1,0.8,4.0,0.1,99.0,73.5*,0.3
Cc1cccc(C)c1NC(=O)CN(C)CC(=O)c1c(N)n(Cc2ccccc2)c(=O)n(C)c1=O,nt,nt,nt,94.0,nt,nt
COc1ccc(C(=O)Nc2ccccc2C(=O)O)cc1Cl,0.9,9.4,1.2,95.0,75.5*,0.2
Cc1ccc(-c2csc(NC(=O)c3cccc(C)c3)c2C(=O)O)cc1,nt,nt,nt,99.0,nt,nt
c1ccc(-c2cc3nc(NCc4cccs4)ccn3n2)cc1,nt,nt,nt,99.0,nt,nt
O=C(/C=C/c1ccco1)Nc1ccccc1C(=O)O,0.9,8.7,0.1,97.0,79.9*,0.2
CCn1cc(C(=O)O)c(=O)c2cc3c(cc21)OCO3,1,1.8,0.0,nt,-6.9,1.1
COc1ccc(N2CSC3=C(C#N)C(c4cc(OC)ccc4OC)CC(=O)N3C2)c(OC)c1 (centres undefined),0.4,-3.1,-1.8,74.0*,0.9,1
C/C(=N\Nc1cccc2cccnc12)c1ccccn1,1.1,4.5,-0.3,94.0,87.1*,0.1
COc1ccc(CCNC(=O)C/C(C)=N/NC(=O)C2CCCCC2)cc1OC,1,1.2,0.5,98.0,-5.5,1.1
COc1cccc(CNC(=O)C2(C)CCCCN2C)c1 (centres undefined),nt,nt,nt,94.0,nt,nt
O=C(CCNC(=O)c1ccc(Br)cc1)NCCCSc1ccccc1,nt,nt,nt,102.0,nt,nt
CC(=O)Nc1ccc(N=Cc2c(O)c(C(=O)Nc3ccccc3)cc3ccccc23)cc1,0.8,103.2*,70.2*,nt,94.9*,0.1
C/C(=N\NC(=O)c1cc(C)[nH]n1)c1cccs1,1,2.4,0.0,102.0,55.9*,0.4
COc1ccc2cc(-c3cc(C(=O)OCC(=O)NC4CCS(=O)(=O)C4)c4ccccc4n3)ccc2c1 (centres undefined),0.9,-5.4,-0.7,100.0,95.2*,0
CCCCC(=O)N(C)c1c(CC)nc2c(OCCOc3ccccc3)cccn12,nt,nt,nt,87.0,nt,nt
c1ccc(-c2ccccn2)nc1,0.9,3.1,0.9,108.0,-5.3,1.1
O=S1(=O)c2ccccc2C(CCO)N1Cc1ccccc1 (centres undefined),nt,nt,nt,97.0,nt,nt
O=C(/C=C/c1ccccc1)c1ccccn1,0.8,1.7,0.4,95.0,70.6*,0.3
SMILES,Diaphorase act,ABCG2 inh,ABCB1 block,ABCB6 inh 2,FLuc inhib CS,FLuc act counter
c1ccc(-c2ccc(-c3ccccn3)nn2)nc1,1,1.8,0.3,nt,59.7*,0.4
O=C(Nc1nc(-c2ccccn2)cs1)C12CC3CC(CC(O)(C3)C1)C2,1.1,1.5,0.2,90.0,82.6*,0.2
O=c1/c(=C/c2ccc(O)cc2)sc2n1CCCN=2,0.9,14.9,0.5,93.0,17.9,0.8
COc1ccc(C(=S)N2CCN(c3ccccc3C)CC2)cc1OC,nt,nt,nt,102.0,nt,nt
CCOC(=O)COn1c(=O)c(-c2cc3ccccc3o2)[n+]([O-])c2ccccc21,1,6.0,1.1,96.0,51.6*,0.5
N/C(=N\OCc1ccc([N+](=O)[O-])cc1)c1ccncc1,0.9,5.6,0.0,101.0,54.9*,0.5
Cc1ccc(NC(=O)c2cc(C)n(-c3ccccc3)c2C)cc1,0.9,71.0,-0.1,92.0,95.2*,0
C/C(=N\O)c1c(O)cc(-c2ccccc2)n(-c2ccccc2)c1=O,nt,nt,nt,99.0,nt,nt
Clc1cccc(CSc2nc3ccncc3[nH]2)c1,0.9,0.9,-0.1,94.0,75.4*,0.2
Cc1ccc(C(=O)N2CCC(C(=O)c3c(C)cc(C)cc3C)CC2)cc1,nt,nt,nt,95.0,nt,nt
Cc1ccc(OCC(=O)Nc2ccc3c(c2)OCO3)c(C)c1,0.9,11.6,0.6,88.0,54.5*,0.5
O=C(Oc1ccc(/C=N/NC(=O)c2ccccn2)cc1)c1ccc(Br)cc1,nt,nt,nt,95.0,nt,nt
COCCNC(=O)COCc1cc(-c2ccc3c(c2)OCO3)on1,nt,nt,nt,98.0,nt,nt
N/C(=N\OC(=O)c1ccccc1Cl)c1ccncc1,0.8,3.8,0.4,101.0,54.4*,0.5
COC(=O)C1=C(C)N(CCCC(=O)O)C(=O)NC1c1cccs1 (centres undefined),0.9,0.0,44.9*,96.0,-4.0,1
CCOc1ccc(NC(=O)CN(C)C(=O)c2ccc(-c3ccc(C(C)=O)cc3)o2)cc1OCC,nt,nt,nt,104.0,nt,nt
O=S(=O)(/N=C(/Nc1cccnc1)c1ccccc1)c1ccc(F)cc1F,nt,nt,nt,96.0,nt,nt
Cc1ccc(-c2nc3ccccc3nc2-c2ccccc2)cc1,nt,nt,nt,103.0,nt,nt
Cc1ccc(NC(=S)c2ccncc2)c(C)c1,nt,nt,nt,101.0,nt,nt
Cc1cc(C)n(-c2nnc(NC34CC5CC(CC(C5)C3)C4)nn2)n1,0.9,-4.3,-0.9,99.0,66.5*,0.3
COc1cccc(-c2csc(NC3OC(=O)c4c3ccc(OC)c4OC)n2)c1 (centres undefined),nt,nt,nt,102.0,nt,nt
COC(=O)c1cn[nH]c1NC(=S)Nc1ccc(C)cc1Cl,0.8,3.0,-1.0,97.0,54.4*,0.5
COc1ccc(C2(NC(C)=O)CCN(Cc3cccnc3)CC2)cc1,nt,nt,nt,88.0,nt,nt
N/C(=N\OC(=O)c1ccc(Br)cc1)c1ccccc1,0.9,14.7,1.1,111.0,94.8*,0.1
CCN=C1S/C(=C\c2ccc(N3CCOCC3)cc2C)C(=O)N1CC,1,12.7,nt,91.0,-2.0,1
SMILES,Diaphorase act,ABCG2 inh,ABCB1 block,ABCB6 inh 2,FLuc inhib CS,FLuc act counter
O=C(CN(C(=O)CCC(=O)Nc1nccs1)c1ccccc1F)NCCc1ccccc1,nt,nt,nt,92.0,nt,nt
N#C/C(=C/c1ccc(N2CCOCC2)o1)C(=O)Nc1ccccc1,0.8,2.6,0.6,100.0,55.2*,0.4
Cc1ccc(C=C2C=C(c3ccccc3)OC2=O)cc1,nt,nt,nt,101.0,nt,nt
CCN(c1ccccc1)S(=O)(=O)c1ccc2c(c1)OCCO2,nt,nt,nt,91.0,nt,nt
CCOc1ccc(-c2ccc(SCc3ccccn3)nn2)cc1,0.9,1.4,0.8,102.0,22.9,0.8
COC(=O)c1ccc(CNC(=O)CN2C(=O)NC(Cc3ccccc3)(c3ccccc3)C2=O)cc1 (centres undefined),nt,nt,nt,95.0,nt,nt
O=C(NC(=S)Nc1ccc2c(c1)OCCO2)c1ccccc1F,0.9,6.9,0.6,98.0,50.4*,0.5
